System: Fibroblast
Experiment: Multiplex assay against human fibroblast
Format: toxicity, cell-based
Method in brief: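 Four dyes were applied at seeding to live cells: Hoechst33342, BioTracker Green Microtubule Cytoskeleton Dye, MitoTracker Red and Annexin V Alexa Fluor 680. Imaging after compound addition used a CQ1 microscope at 37°C and 5% CO2. CellPathfinder machine-learning gating then sorted cells into Hoechst high-intensity objects or normal cells, normal cells into healthy, pyknosed or fragmented nuclei, and pyknosed cells into mitotic or apoptotic, with tubulin, mitochondrial-mass and membrane-permeability phenotypes given as per cents of healthy-nucleus cells.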

[1] = 12 h, 1 µM, compound concentration 1 uM, replicate 1
[2] = 12 h, 1 µM, compound concentration 1 uM, replicate 2
[3] = 12 h, 10 µM, compound concentration 10 uM, replicate 1
[4] = 12 h, 10 µM, compound concentration 10 uM, replicate 2
[5] = 24 h, 1 µM, compound concentration 1 uM, replicate 1
[6] = 24 h, 1 µM, compound concentration 1 uM, replicate 2
[7] = 24 h, 10 µM, compound concentration 10 uM, replicate 1
[8] = 24 h, 10 µM, compound concentration 10 uM, replicate 2
[9] = 48 h, 1 µM, compound concentration 1 uM, replicate 1
[10] = 48 h, 1 µM, compound concentration 1 uM, replicate 2
[11] = 48 h, 10 µM, compound concentration 10 uM, replicate 1
[12] = 48 h, 10 µM, compound concentration 10 uM, replicate 2

## CCC(=O)OCC(=O)[C@@]1(OC(=O)CC)[C@@H](C)C[C@H]2[C@@H]3CCC4=CC(=O)C=C[C@]4(C)[C@@]3(Cl)[C@@H](O)C[C@@]21C [BECLOMETHASONE DIPROPIONATE]
[1]
  Population Apoptotic (%): 38%
  Population Fragmented Nuclei (%): 13%
  Population Healthy Nuclei (%): 73%
  Population Hoechst High Intensity Objects (%): 3%
  Population Membrane Permeable-Phenotype (%): 1%
  Population Mitochondria Different-Phenotype (%): 2%
  Population Mitotic Cells (%): 61%
  Population Normal (%): 96%
  Population Pyknosed Nuclei (%): 13%
  Population Tubulin-Different-Phenotype (%): 47%
  Total Cell Count: 135
[2]
  Population Apoptotic (%): 42%
  Population Fragmented Nuclei (%): 30%
  Population Healthy Nuclei (%): 40%
  Population Membrane Permeable-Phenotype (%): 5%
  Population Mitochondria Different-Phenotype (%): 10%
  Population Mitotic Cells (%): 57%
  Population Pyknosed Nuclei (%): 30%
  Population Tubulin-Different-Phenotype (%): 63%
  Total Cell Count: 155
[3]
  Population Apoptotic (%): 40%
  Population Fragmented Nuclei (%): 9%
  Population Healthy Nuclei (%): 69%
  Population Hoechst High Intensity Objects (%): 8%
  Population Membrane Permeable-Phenotype (%): 1%
  Population Mitochondria Different-Phenotype (%): 17%
  Population Mitotic Cells (%): 60%
  Population Normal (%): 91%
  Population Pyknosed Nuclei (%): 20%
  Population Tubulin-Different-Phenotype (%): 87%
  Total Cell Count: 157
[4]
  Population Fragmented Nuclei (%): 32%
  Population Healthy Nuclei (%): 42%
  Population Hoechst High Intensity Objects (%): 5%
  Population Membrane Permeable-Phenotype (%): 15%
  Population Mitochondria Different-Phenotype (%): 20%
  Population Mitotic Cells (%): 59%
  Population Normal (%): 94%
  Population Pyknosed Nuclei (%): 24%
  Population Tubulin-Different-Phenotype (%): 94%
  Total Cell Count: 96
[5]
  Population Apoptotic (%): 50%
  Population Fragmented Nuclei (%): 16%
  Population Healthy Nuclei (%): 65%
  Population Hoechst High Intensity Objects (%): 1%
  Population Membrane Permeable-Phenotype (%): 3%
  Population Mitochondria Different-Phenotype (%): 2%
  Population Mitotic Cells (%): 50%
  Population Normal (%): 98%
  Population Pyknosed Nuclei (%): 18%
  Population Tubulin-Different-Phenotype (%): 34%
  Total Cell Count: 134
[6]
  Population Apoptotic (%): 47%
  Population Fragmented Nuclei (%): 30%
  Population Healthy Nuclei (%): 45%
  Population Hoechst High Intensity Objects (%): 6%
  Population Membrane Permeable-Phenotype (%): 7%
  Population Mitochondria Different-Phenotype (%): 7%
  Population Mitotic Cells (%): 52%
  Population Normal (%): 93%
  Population Pyknosed Nuclei (%): 24%
  Population Tubulin-Different-Phenotype (%): 60%
  Total Cell Count: 150
[7]
  Population Apoptotic (%): 40%
  Population Fragmented Nuclei (%): 13%
  Population Healthy Nuclei (%): 66%
  Population Hoechst High Intensity Objects (%): 6%
  Population Membrane Permeable-Phenotype (%): 1%
  Population Mitochondria Different-Phenotype (%): 30%
  Population Mitotic Cells (%): 59%
  Population Normal (%): 93%
  Population Pyknosed Nuclei (%): 19%
  Population Tubulin-Different-Phenotype (%): 86%
  Total Cell Count: 148
[8]
  Population Apoptotic (%): 19%
  Population Fragmented Nuclei (%): 38%
  Population Healthy Nuclei (%): 40%
  Population Membrane Permeable-Phenotype (%): 15%
  Population Mitochondria Different-Phenotype (%): 12%
  Population Mitotic Cells (%): 80%
  Population Pyknosed Nuclei (%): 21%
  Population Tubulin-Different-Phenotype (%): 79%
  Total Cell Count: 104
[9]
  Population Apoptotic (%): 28%
  Population Fragmented Nuclei (%): 13%
  Population Healthy Nuclei (%): 56%
  Population Hoechst High Intensity Objects (%): 3%
  Population Membrane Permeable-Phenotype (%): 1%
  Population Mitochondria Different-Phenotype (%): 15%
  Population Mitotic Cells (%): 71%
  Population Normal (%): 96%
  Population Pyknosed Nuclei (%): 30%
  Population Tubulin-Different-Phenotype (%): 61%
  Total Cell Count: 132
[10]
  Population Apoptotic (%): 52%
  Population Fragmented Nuclei (%): 31%
  Population Healthy Nuclei (%): 41%
  Population Hoechst High Intensity Objects (%): 7%
  Population Membrane Permeable-Phenotype (%): 5%
  Population Mitochondria Different-Phenotype (%): 9%
  Population Mitotic Cells (%): 47%
  Population Normal (%): 92%
  Population Pyknosed Nuclei (%): 27%
  Population Tubulin-Different-Phenotype (%): 54%
  Total Cell Count: 143
[11]
  Population Apoptotic (%): 67%
  Population Fragmented Nuclei (%): 21%
  Population Healthy Nuclei (%): 54%
  Population Hoechst High Intensity Objects (%): 6%
  Population Membrane Permeable-Phenotype (%): 0%
  Population Mitochondria Different-Phenotype (%): 47%
  Population Mitotic Cells (%): 32%
  Population Normal (%): 93%
  Population Pyknosed Nuclei (%): 24%
  Population Tubulin-Different-Phenotype (%): 76%
  Total Cell Count: 162
[12]
  Population Apoptotic (%): 37%
  Population Fragmented Nuclei (%): 33%
  Population Healthy Nuclei (%): 33%
  Population Hoechst High Intensity Objects (%): 3%
  Population Membrane Permeable-Phenotype (%): 18%
  Population Mitochondria Different-Phenotype (%): 15%
  Population Mitotic Cells (%): 62%
  Population Normal (%): 96%
  Population Pyknosed Nuclei (%): 33%
  Population Tubulin-Different-Phenotype (%): 84%
  Total Cell Count: 99
